“Also recorded” adds a separate entry of the source. Where no end group is shown, it is not given here.
Columns and labels:
[1] = tested on: GC-C knockout mouse intestine; details: cited from earlier work
[2] = tested on: GC-C knockout mouse kidneys; details: cited from earlier work
kidney = details: cited from earlier work
[3] = rat, mouse, and opossum forms; 37° C and neutral pH; cited from earlier work
[4] = molecular target: GC-C (GC-C-expressing T84 cell line) (Homo sapiens, UniProt P25092); experiment: T84 cell-based cyclic GMP bioassay
Sequence of GC-C (GC-C-expressing T84 cell line) (P25092 24-1073): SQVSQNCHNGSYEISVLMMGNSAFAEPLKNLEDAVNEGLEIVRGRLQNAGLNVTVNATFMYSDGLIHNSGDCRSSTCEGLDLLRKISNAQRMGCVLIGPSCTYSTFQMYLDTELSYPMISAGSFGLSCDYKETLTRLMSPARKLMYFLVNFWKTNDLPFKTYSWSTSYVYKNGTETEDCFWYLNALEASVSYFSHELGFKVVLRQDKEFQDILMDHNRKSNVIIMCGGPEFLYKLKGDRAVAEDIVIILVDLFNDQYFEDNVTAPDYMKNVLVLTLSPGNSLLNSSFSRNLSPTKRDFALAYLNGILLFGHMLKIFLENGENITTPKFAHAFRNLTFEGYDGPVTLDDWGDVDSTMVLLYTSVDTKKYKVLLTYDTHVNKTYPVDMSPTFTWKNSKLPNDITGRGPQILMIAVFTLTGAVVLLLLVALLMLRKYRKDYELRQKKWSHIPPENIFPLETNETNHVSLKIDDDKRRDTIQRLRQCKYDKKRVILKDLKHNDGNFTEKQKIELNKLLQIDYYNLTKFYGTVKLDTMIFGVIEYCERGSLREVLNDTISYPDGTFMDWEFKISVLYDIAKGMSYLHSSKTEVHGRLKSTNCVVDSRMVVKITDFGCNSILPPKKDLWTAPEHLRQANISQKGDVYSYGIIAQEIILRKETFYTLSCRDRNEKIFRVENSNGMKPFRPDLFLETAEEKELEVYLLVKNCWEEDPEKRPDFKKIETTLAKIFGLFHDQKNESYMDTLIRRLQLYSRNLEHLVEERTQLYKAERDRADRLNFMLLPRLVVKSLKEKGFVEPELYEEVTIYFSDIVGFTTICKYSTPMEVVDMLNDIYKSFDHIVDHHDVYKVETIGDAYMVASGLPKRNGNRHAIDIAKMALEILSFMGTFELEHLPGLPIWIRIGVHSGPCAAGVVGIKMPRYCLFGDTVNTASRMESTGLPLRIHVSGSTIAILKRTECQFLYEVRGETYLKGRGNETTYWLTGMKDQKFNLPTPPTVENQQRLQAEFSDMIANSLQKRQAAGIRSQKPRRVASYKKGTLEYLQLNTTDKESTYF
How it was run: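 Test peptide diluted into bioassay medium (1 mM IBMX, 137 mM NaCl, 5.4 mM KCl, 1.3 mM CaCl2, 1.0 mM MgSO4, 4.2 mM NaHCO3, phosphates, phenol red, 10 mM HEPES), pH readjusted to 7.0 if required, then applied to T84 cells for 30 min. Cells lysed; cyclic GMP measured by radioimmunoassay. Concentration-response data fitted with the log(agonist) vs response equation.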

[5] = tested on: anesthetized rats (male Sprague Dawley); experiment: Urinary sodium excretion; format: in vivo, rat
[6] = tested on: chymotrypsin-like activity in the kidney; details: cited from earlier work

Question: Which “secretory response from the intestine” value [1] does the source give for “rat Ugn: rat form of uroguanylin; A and B forms interconvert rapidly (TDECELCINVACTGC; not fully specified (bridges); ends and bridges not checked; UniProt P70668 92-106, looked up)” here?
Answer: only small, residual secretory responses

Question: And the “natriuretic response from the kidneys” value [2]?
Answer: apparently full natriuretic responses

Question: Which “natriuretic, kaliuretic, diuretic effect” value (kidney; every preparation that has been examined) does the source give for “uroguanylin (NDDCELCVNVACTGCL; ends and bridges not checked; cysteine pairing not given here; UniProt Q16661 97-112, looked up) [Ugn]” here?
Answer: natriuretic, kaliuretic, and diuretic in every preparation that has been examined

Question: And the “natriuretic potency, Ugn versus Gn” value (kidney; words)?
Answer: a more potent natriuretic factor than Gn

Question: What about the “rate of interconversion of the two conformations” value [3] of the same substance?
Answer: 1–2 cycles per sec

Question: What does the source list for “CCELCCNPACTGCY (also: bicyclic or more (positions not given here)) [ST-core]”?
Answer: EC50 for cyclic GMP stimulation relative to huUgnA (fold lower) ([4]; T84 cells, no reference or data printed): about 10 fold; pharmacological profile of GC-C-mediated responses (rank order) ([4]; described as well-established): ST core > huUgnA >> huUgnB, with all three peptides acting as pure agonists; natriuretic effect compared with huUgnA ([5]; iv infusion, cumulative 3 hour, Figure 6b, words): the maximal natriuresis elicited by ST-core was slightly less and the response was shifted to the right; also recorded: right-shifted, but otherwise quite similar to those evoked by huUgnA; pharmacological profile of the renal responses (rank order) ([5]; rat, in vivo): huUgnB ≥ huUgnA ≈ ST core, with physiological antagonism by huUgnA at high concentration

Question: With “guanylin (PGTCEICAYAACTGC; ends and bridges not checked; cysteine pairing not given here; UniProt Q02747 101-115, looked up) [Gn]” as the substance, how does the “kaliuretic activity, Gn versus Ugn” value (kidney; words) read?
Answer: more kaliuretic than Ugn

Question: What about the “susceptibility to proteolytic digestion” value ([6]; chymotrypsin-like activity in the kidney) of the same substance?
Answer: susceptible to proteolytic digestion

Question: What about the detectability in urine [6] of the same substance?
Answer: undetectable in urine

Question: What about the “rate of interconversion of the two conformations” value [3] of the same substance?
Answer: 1–2 cycles per sec

— publication PMC2729689 (Hypertension, 2009)
